Reference: ChEMBL document CHEMBL5247578, “Effective synthesis of benzimidazoles-imidazo[1,2-a]pyrazine conjugates: A comparative study of mono-and bis-benzimidazoles for antitumor activity” (Eur J Med Chem, 2019)

Legend:
[1] = test system: EKVX; test: Antiproliferative activity against human EKVX cells assessed as cell growth at 0.000001 M incubated for 48 hrs by SRB assay relative to control; assay type: functional; details: read-out: Activity
Summary of the method: (§1)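 NCI-60 five-dose screen (10^-4 to 10^-8 M). Cells grown in RPMI 1640 with 5% FBS and 2 mM L-glutamine, plated at 5,000-40,000 cells/well and preincubated 24 h. Drug given from DMSO stock, then 48 h at 37 °C, 5% CO2. For adherent lines, cells fixed with cold TCA, SRB-stained and read at 515 nm. Percent growth taken against time-zero and untreated control.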

[2] = test system: HOP-62; test: Antiproliferative activity against human HOP-62 cells assessed as cell growth at 0.00000001 M incubated for 48 hrs by SRB assay relative to control; assay type: functional; details: dose 10 nM, read-out: Activity; summary of the method: as §1
[3] = test system: HL-60; test: Growth inhibition against human HL-60 cells incubated for 48 hrs by sulforhodamine B assay; assay type: functional
[4] = test system: NCI-H322M; test: Antiproliferative activity against human NCI-H322M cells assessed as cell growth at 0.0000001 M incubated for 48 hrs by SRB assay relative to control; assay type: functional; details: dose 100 nM, read-out: Activity
[5] = test system: COLO 205; test: Growth inhibition against human COLO 205 cells incubated for 48 hrs by sulforhodamine B assay; assay type: functional
[6] = test system: SR; test: Antiproliferative activity against human SR cells assessed as cell growth at 0.0000001 M incubated for 48 hrs by SRB assay relative to control; assay type: functional; details: dose 100 nM, read-out: Activity
[7] = test system: OVCAR-5; test: Antiproliferative activity against human OVCAR-5 cells assessed as cell growth at 0.0000001 M incubated for 48 hrs by SRB assay relative to control; assay type: functional; details: dose 100 nM, read-out: Activity
[8] = test system: HT-29; test: Antiproliferative activity against human HT-29 cells assessed as cell growth at 0.00000001 M incubated for 48 hrs by SRB assay relative to control; assay type: functional; details: dose 10 nM, read-out: Activity; summary of the method: as §1
[9] = test system: SW-620; test: Antiproliferative activity against human SW620 cells assessed as cell growth at 0.0000001 M incubated for 48 hrs by SRB assay relative to control; assay type: functional; details: dose 100 nM, read-out: Activity
[10] = test system: MDA-MB-231; test: Growth inhibition against human MDA-MB-231 cells assessed as total growth inhibitory concentration incubated for 48 hrs by sulforhodamine B assay; assay type: functional
[11] = test system: A498; test: Antiproliferative activity against human A498 cells assessed as cell growth at 0.00000001 M incubated for 48 hrs by SRB assay relative to control; assay type: functional; details: dose 10 nM, read-out: Activity
Summary of the method: (§2)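 NCI-60 five-dose screen over 10^-4–10^-8 M (10-fold dilutions). Cells grown in RPMI 1640 with 5% FBS and 2 mM L-glutamine, seeded at 5,000–40,000 cells/well and preincubated 24 h. Drug from DMSO stock, 48 h at 37 °C, 5% CO2. Adherent cells TCA-fixed and stained with 0.4% SRB; A515 read. Percent growth = (Ti−Tz)/(C−Tz)×100, or (Ti−Tz)/Tz×100 when Ti<Tz.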

[12] = test system: SK-OV-3; test: Antiproliferative activity against human SK-OV-3 cells assessed as cell growth inhibition by measuring lethal concentration incubated for 48 hrs by sulforhodamine B assay; assay type: functional; details: read-out: LC50 (the source's name)
[13] = test system: ACHN; test: Antiproliferative activity against human ACHN cells assessed as cell growth at 0.00000001 M incubated for 48 hrs by SRB assay relative to control; assay type: functional; details: dose 10 nM, read-out: Activity; summary of the method: as §2
[14] = test system: HOP-62; test: Antiproliferative activity against human HOP-62 cells assessed as cell growth inhibition by measuring lethal concentration incubated for 48 hrs by sulforhodamine B assay; assay type: functional; details: read-out: LC50 (the source's name)
[15] = test system: U-251; test: Antiproliferative activity against human U-251 cells assessed as cell growth inhibition by measuring lethal concentration incubated for 48 hrs by sulforhodamine B assay; assay type: functional; details: read-out: LC50 (the source's name)
Summary of the method: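 NCI-60 five-dose screen (10^-4 to 10^-8 M, 10-fold dilutions; DMSO stocks). Cells in RPMI 1640 with 5% FBS and 2 mM L-glutamine, preincubated 24 h, then exposed 48 h at 37 °C, 5% CO2. Fixed with cold TCA, stained with 0.4% SRB, absorbance read at 515 nm. Time-zero plates used as reference. LC50 taken from [(Ti-Tz)/Tz]×100 […].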

[16] = test system: M14; test: Antiproliferative activity against human M14 cells assessed as cell growth inhibition by measuring lethal concentration incubated for 48 hrs by sulforhodamine B assay; assay type: functional; details: read-out: LC50 (the source's name)
[17] = test system: KM12; test: Antiproliferative activity against human KM12 cells assessed as cell growth at 0.00000001 M incubated for 48 hrs by SRB assay relative to control; assay type: functional; details: dose 10 nM, read-out: Activity
[18] = test system: OVCAR-5; test: Antiproliferative activity against human OVCAR-5 cells assessed as cell growth inhibition by measuring lethal concentration incubated for 48 hrs by sulforhodamine B assay; assay type: functional; details: read-out: LC50 (the source's name)
[19] = test system: CCRF-CEM; test: Antiproliferative activity against human CCRF-CEM cells assessed as cell growth at 0.000001 M incubated for 48 hrs by SRB assay relative to control; assay type: functional; details: read-out: Activity; summary of the method: as §2
[20] = test system: HL-60; test: Antiproliferative activity against human HL-60 cells assessed as cell growth inhibition by measuring lethal concentration incubated for 48 hrs by sulforhodamine B assay; assay type: functional; details: read-out: LC50 (the source's name)
[21] = test system: CCRF-CEM; test: Growth inhibition against human CCRF-CEM cells assessed as total growth inhibitory concentration incubated for 48 hrs by sulforhodamine B assay; assay type: functional
[22] = test system: HL-60; test: Antiproliferative activity against human HL-60 cells assessed as cell growth at 0.000001 M incubated for 48 hrs by SRB assay relative to control; assay type: functional; details: read-out: Activity; summary of the method: as §1
[23] = test system: SNB-75; test: Antiproliferative activity against human SNB-75 cells assessed as cell growth at 0.0000001 M incubated for 48 hrs by SRB assay relative to control; assay type: functional; details: dose 100 nM, read-out: Activity
[24] = test system: HEK293; test: Cytotoxicity against human HEK293 cells assessed as reduction in cell viability at 0.00000001 M incubated for 48 hrs by MTT colorimetric assay relative to control; assay type: toxicity, cell-based; details: hek293, 48 h, 0.01 µM, dose 10 nM
[25] = test system: SNB-75; test: Antiproliferative activity against human SNB-75 cells assessed as cell growth at 0.000001 M incubated for 48 hrs by SRB assay relative to control; assay type: functional; details: read-out: Activity
[26] = test system: BT-549; test: Antiproliferative activity against human BT-549 cells assessed as cell growth inhibition by measuring lethal concentration incubated for 48 hrs by sulforhodamine B assay; assay type: functional; details: read-out: LC50 (the source's name)
[27] = test system: TK-10; test: Growth inhibition against human TK-10 cells incubated for 48 hrs by sulforhodamine B assay; assay type: functional
[28] = test system: HCT-116; test: Antiproliferative activity against human HCT-116 cells assessed as cell growth at 0.00000001 M incubated for 48 hrs by SRB assay relative to control; assay type: functional; details: dose 10 nM, read-out: Activity; summary of the method: as §1
[29] = test system: SK-MEL-5; test: Antiproliferative activity against human SK-MEL-5 cells assessed as cell growth at 0.0001 M incubated for 48 hrs by SRB assay relative to control; assay type: functional; details: read-out: Activity
[30] = test system: HCT-15; test: Antiproliferative activity against human HCT-15 cells assessed as cell growth at 0.0000001 M incubated for 48 hrs by SRB assay relative to control; assay type: functional; details: dose 100 nM, read-out: Activity; summary of the method: as §1
[31] = test system: MDA-MB-468; test: Antiproliferative activity against human MDA-MB-468 cells assessed as cell growth inhibition by measuring lethal concentration incubated for 48 hrs by sulforhodamine B assay; assay type: functional; details: read-out: LC50 (the source's name)
[32] = test system: NCI-H226; test: Antiproliferative activity against human NCI-H226 cells assessed as cell growth at 0.00000001 M incubated for 48 hrs by SRB assay relative to control; assay type: functional; details: dose 10 nM, read-out: Activity

SMILES | growth at 1 µM [1] | growth at 0.01 µM [2] | GI50 [3] | growth at 0.1 µM [4] | GI50 [5] | growth at 0.1 µM [6] | growth at 0.1 µM [7] | growth at 0.01 µM [8] | growth at 0.1 µM [9] | TGI [10] | growth at 0.01 µM [11] | CC50 [12] | growth at 0.01 µM [13] | CC50 [14] | CC50 [15] | CC50 [16] | growth at 0.01 µM [17] | CC50 [18] | growth at 1 µM [19] | CC50 [20] | further results
c1ccc(Cn2cnc3ccc(-c4nc(-c5ccc6c(c5)ncn6C5CCCCC5)cn5ccnc45)cc32)cc1 | 76% | 79% | 2880 nM | 91% | 1880 nM | 98% | 89% | 99% | 105% | 3.69 µM | 95% | > 100 µM | 96% | > 100 µM | > 100 µM | > 100 µM | 100% | > 100 µM | 72% | > 100 µM | TGI [21]: > 100 µM; growth at 1 µM [22]: 113%; growth at 0.1 µM [23]: 82%; Activity [24]: 12.08%; growth at 1 µM [25]: 60%; CC50 [26]: 5.96 µM; GI50 [27]: 3.52 µM; growth at 0.01 µM [28]: 89%; growth at 100 µM [29]: -46%; growth at 0.1 µM [30]: 96%; CC50 [31]: > 100 µM; growth at 0.01 µM [32]: 103%
COc1ccc(-c2cn3ccnc3c(-c3ccc4ncn(C5CCCCC5)c4c3)n2)cc1 | 73% | 92% | 1060 nM | 90% | 2220 nM | 91% | 90% | 94% | 99% | > 100 µM | 100% | > 100 µM | 93% | > 100 µM | > 100 µM | > 100 µM | 100% | > 100 µM | 59% | > 100 µM | TGI [21]: > 100 µM; growth at 1 µM [22]: 52%; growth at 0.1 µM [23]: 82%; Activity [24]: 13.96%; growth at 1 µM [25]: 45%; CC50 [26]: > 100 µM; GI50 [27]: 2.99 µM; growth at 0.01 µM [28]: 95%; growth at 100 µM [29]: -31%; growth at 0.1 µM [30]: 99%; CC50 [31]: > 100 µM; growth at 0.01 µM [32]: 101%
